This passage reports IC50 and MIC results from ChEMBL document CHEMBL1149324, “New steroidal dimers with antifungal and antiproliferative activity” (J Med Chem, 2004).

One may read the IC50 as the point on the concentration scale where inhibition reaches its midpoint. Lower therefore signals greater potency. By MIC is commonly meant the lowest concentration found to suppress growth. A low value points to inhibition by little substance.

One test deals with MCF7. Description: In vitro antiproliferative activity against MCF-7 cells. It counts as functional, cell-based. The note with it: Homo sapiens. An outline of the steps:
(§1)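 MEM with 10% heat-inactivated FBS at 37 °C, 5% CO2. Cells seeded at 15 000/well and adhered 24 h. Treated in triplicate for 72 h with 0, 0.1, 1.0 or 10 μM compound from DMSO stock. MTT 1 mg/mL for 4 h at 37 °C, formazan dissolved in 2-propanol, OD 570 nm (630 nm reference). DMSO-only cells set as 100% growth.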

The next test relates to HEp-2. Description: Antiproliferative activity against HEp-2 cells. The format is functional, cell-based. The note with it: Homo sapiens. The procedure, abridged: as §1
For another test, the system named is Yarrowia lipolytica. Description: Minimum inhibitory concentration against Yarrowia lipolytica. It counts as functional. An outline of the steps:
(§2)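 Disk diffusion on YPG agar. Yeast suspension from 24 h YPG broth (C. albicans five isolates and Y. lipolytica at 28 °C, B. poitrasii at 37 °C) spread-plated. Filter disks carried a DMSO control or graded compound amounts from 1 mg/mL DMSO stock. Plates incubated 28 °C, 24 h. MIC taken as lowest concentration giving an inhibition zone; triplicate.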

The test system of another test is Candida albicans. Put plainly: Minimum inhibitory concentration against Candida albicans. It counts as functional. The procedure, abridged:
as §2

A further test concerns Benjaminiella. Put plainly: Minimum inhibitory concentration against Benjaminiella poitrassi. The format is functional. The procedure, abridged: as §2

≈ marks a conversion by molar mass, not a printed value. Some results are limits rather than exact numbers.

For `C[C@H](CCC(=O)NCCNC(=O)CC[C@H](C)[C@H]1CCC2C3CCC4C[C@H](O)CC[C@]4(C)C3C[C@@H](O)[C@@]21C)[C@H]1CCC2C3CCC4C[C@H](O)CC[C@]4(C)C3C[C@@H](O)[C@@]21C` (stereo partly drawn), the IC50 in the test with MCF7 and in the test on HEp-2 was 2.2 µM throughout.

With `C[C@H](CCC(=O)NCCNCCNC(=O)CC[C@H](C)[C@H]1CCC2C3C(C[C@@H](O)[C@@]21C)[C@@]1(C)CC[C@@H](O)CC1C[C@H]3O)[C@H]1CCC2C3C(C[C@@H](O)[C@@]21C)[C@@]1(C)CC[C@@H](O)CC1C[C@H]3O` (stereo partly drawn), the MIC with Yarrowia lipolytica, against Candida albicans and against Benjaminiella was 0.0113 µM (≈ 0.01 µg/mL) in each case.

As for `C[C@@H]1C[C@@H]([C@H](O)CC2CC(=O)NC(=O)C2)C(=O)[C@@H](C)C1` [CYCLOHEXIMIDE], the MIC with Yarrowia lipolytica is 0.106 µM (≈ 0.0298 µg/mL); against Candida albicans, greater than 0.9 µM; in the test with Benjaminiella, 0.071 µM (≈ 0.02 µg/mL).
